Consider 38 variants from the RNAGym collection of RNA variant scans (doi:10.1126/science.aae0568).

B1: tRNA (parent)
chain: GUUCCGUUGGCGUAAUGGUAACGCGUCUCCCUCCUAAGGAGAAGACUGCGGGUUCGAGUCCCGUACGGAACG

Fewer inactive variants are shown than the library holds. Some results are limits rather than exact numbers.

The variants in the data set derive from B1. Briefly: yeast fitness relative to wild type (ratio to wild type); higher = fitter; tRNA-Arg(CCU), competitive growth, 37 C, YPD. The method in brief: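 Amplicons of the tRNA-Arg(CCU) gene were sequenced, 100-nucleotide paired-end, from the start population and from each end population of a pooled yeast competition. The competition, in six parallel replicates, lasted 24 hours in YPD at 37°C. Fitness relative to wild type was calculated from changes in genotype frequencies. Genotypes had to have ≥ 100 starting reads, and estimates < 0.5 were set to 0.5.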
Consider GUUCUGUUGGCGUAAUGGUAACGCGUCUCCCUCCUAAGGAGAAGACUGCGGAUUCGAGUCCCGUUCGGAACG [C5U G52A A65U], for which the yeast fitness was ≤ 0.5.
GUUCCGUUGGCGUAACGGUAACGGGUCUCCCACCUAAGGAGAAGACUGCGGGUUCGAGUCCCGUACGGCACG [U16C C24G U32A A69C]: the yeast fitness is ≤ 0.5.
Regarding GUUGCCUGGGCGUAAUAGUAACACGUCUCCCUCCUAAGGAGAAGGCUGCGGGUUCGAGUCCCGUACGGACCG [C4G G6C U8G G17A G23A A45G A70C], the yeast fitness was ≤ 0.5.
Then GUUCCGUAGGCGUAAUGAUAACGCGUCUCACACCGAAGGAGAAGACUGCGGGUUCAAGUACGGUAAGGAACG [U8A G18A C30A U32A U35G G56A C60A C62G C66A], with ≤ 0.5.
Then GUUCCCUUGGCGUCAUGGUAACGCGUUUCCCUCCUAAGGAGAAGACUGCGGGUUCGAGUCCCGUACGGAACG [G6C A14C C27U], with 0.539; and GUUCCGUUGGGGUAAUGGUAACGUGUCUCCCUCCUAAGGAGUUGACUGCGGGUUCGAGUCCCGUACGGAACG [C11G C24U A42U A43U], with 0.653.
Then GUUCCCUUGGCGCAAUGGUAACGCGUCUCCCUCCUAAGGAGAAGACUGCGGGUUCGAGUCCCGUACGGAACG [G6C U13C], with 0.823; and GUUCCGUUGGCGUAAUGGUAACACGUCUCCCUCCUAAACAGAAGACUGCAGGUUCCAGUCCCGUACGGAACG [G23A G38A G39C G50A G56C], with ≤ 0.5.
GUUCCGUUGGUGUUAUGGUAACGGGUCUCCCUCCUAAGGAGGAGACUGCGGGUUCGAGUCCCGUACGGAACG [C11U A14U C24G A42G]: the yeast fitness came out at 0.54.
Turning to GUUCCGUUGGCGUAAUGGUAACGCGUCUCCUUCCCAAGGGGAAGACUGCGGGUUCGAGUCCCGUACGGAACG [C31U U35C A40G], the yeast fitness is ≤ 0.5.
The same measure for GUCCCGUUGCCGUAAUGGUAAUGCGUCUCCCUCCUAAGGAGAAGACUGCGGGUUGGAGUCCCGUACGGAACG [U3C G10C C22U C55G]: ≤ 0.5; for GUUCCGUUGGCGUUAUGGUAACGCGUCUCCCUCCUAUGGAGAAGACUGCGGGUUCGAGUCCGGUACGGAUCG [A14U A37U C62G A70U]: ≤ 0.5; for GUUCCGUUAGCUUUAUGGUAACGCGUCUCCCUCAUAAGGAGAAGACUGCGGGUUCGAGUCCCGUCCGGAACG [G9A G12U A14U C34A A65C]: ≤ 0.5.
The same measure for GUUCCGUUGGUGUAAUGGUAACGCGGCCCCCUCCUAAGGAGAAGACUGCGGGUUCAAGUCCCGUACGGAACG [C11U U26G U28C G56A]: ≤ 0.5; for GUUCCGUUGGCGUAAUGGUAACCCGUCUCCCUCCUAUGGAGAAGACCGCGGGUUCGAGUGCCGUAUGGAACG [G23C A37U U47C C60G C66U]: ≤ 0.5.
Then GUUCCGUUGGCCUAAUGGUAACGCGUCUGCCUCCUAAGGAGAAGACUGCGGGAUCGAGUCCCGUACGGAACG [G12C C29G U53A], with 0.609; and GUUCCGUUGGCGUAAUGGUAACCGGUCUCCCUGCUAAGGUGAAGACUGAGGGUUCGAGUCCCGUACGGAACG [G23C C24G C33G A40U C49A], with ≤ 0.5.
Take GUUCCGUUGGCGUAAUGGCAACGCGUCUCCCUCCUAAGGAGAGGACUGCGGGUUCGAGUCCCGUACGGUACG [U19C A43G A69U]: the yeast fitness was 1.05.
Take GUGCCGUUGGCGUAAUGGUAACGCGUCUCCUUCCUAAGGAGAAGACUGUGGGUUCGAGUCCCGUACGGACCG [U3G C31U C49U A70C]: the yeast fitness was ≤ 0.5.
Then GUUCCGUUGGCGUAAUGAUAACGCGUCUCCCUCCUAAGGAGAGGACUGCGGGUUCGAGUCCCGUACGGAACG [G18A A43G], with 0.904; and GUUCCGUUGGCGUAAUGGUAACGCGUCUCCCUCCUUAGGAGUAGACUGUGGGUUCGAGUCCCGUACGGAACG [A36U A42U C49U], with 0.576.
The same measure for GUUCCGUUGGCGUAAUGGUAACGCGUCUCGGAUCUAAGGAGAAGACUGCGGGUUCGAGUCCCGUACGGAACG [C30G C31G U32A C33U]: 0.554.
Then GUUCUGUUGGCGUUAUGGUAACGCGUCUCCGUCCUAAGGAGAAGACUGCGGGUUCGAGACUCGUACGGAACG [C5U A14U C31G U59A C61U], with ≤ 0.5; and GUUCGGUUGGCGUAAAGGUAACGCGUCUCCCUCGUAAGCAGAAGACUGCGGGUUAGCGUCCCGUACGGAACG [C5G U16A C34G G39C C55A A57C], with ≤ 0.5; and GUUCCGUUGGCGUAAUGGUAACGCAUCUCCCUCCUAAGGAGAAGAUUGCGGGUUCGAGUCCGGUACGGAACG [G25A C46U C62G], with 0.739.
Turning to GUUCCGUUGGCGUCAUGGUAACGCGUCUCCCUCCUAAGGGGAAGACUGCGGGUUCGGGUCCCGUACGGAACG [A14C A40G A57G], the yeast fitness stood at 0.539.
Then GUUCCGUUGCCGUAAUGGUAACGCGUCUCCCACCUGAGGAGAAGACUGCGGGUUCGAGUCCCGUACGGAACG [G10C U32A A36G], with ≤ 0.5; and GUUCCGAUGGCGUAAUGGUAACGCGUCUCCCUCCUAAGGAGCAGACAGCGGGUUCGAGUCCCCUACGGCACG [U7A A42C U47A G63C A69C], with ≤ 0.5.
Then GUUCCGUUGGCGUAAUGGUAACGCGUCUCCCUCCUUUGGAGAAGACUGCGGGUUAGAGUCCCCUACGGAACG [A36U A37U C55A G63C], with ≤ 0.5.
For GUUCCGUUGGCGUAAUGGUAACGCGUCUCCCUCCUAAGGAGAAGACUGUGGGUUCGAGUCCCGUACGGCACG [C49U A69C], the yeast fitness worked out at 1.01.
The same measure for GUUCCAUAGGCGUAAUGGUAACGCGUCUCCCUCCUAAGGAGAAGACUGCGGAUUCCAGUCCCGUACGGAACG [G6A U8A G52A G56C]: ≤ 0.5; for GUUCCGUUGGCGUAAUGGUAAGGCGUCUCCCUCCUAAGGAGAAGACCGCGGGUUCGAGUCCCGUACGGAACG [C22G U47C]: 0.89.
Then GUUCCGUUCGCGUAAUGGUAACGCGCCUCCCUCGUAGGGAGAAGACUGCGGGUUCGAGUGCCGUCCGGAACG [G9C U26C C34G A37G C60G A65C], with ≤ 0.5.
The same measure for GUUCCGUUGGCGUAAUGGUAACGCGUCUCCCUCCUAAGGAGAGGACUGCGGGUUCGAGUCCCCUACGAAACG [A43G G63C G68A]: ≤ 0.5.
As for GUUCCGUUGGAGUAAUGGUAACGCGUCUCCCUCCUAGGGAGAAGACUGAGGGUUCGAGUCCCGUACGGAACG [C11A A37G C49A], the yeast fitness came out at 0.653.
Then GUUCCGUUGGCGUAAUGGUAACGCGUCUCCAUCCUAAGGUGAAGACUGCGGGGUCCAGUCCGGUACGGAACG [C31A A40U U53G G56C C62G], with ≤ 0.5.
The same measure for GUUCCGUUGGCGUAAUGGUAACGCGUCUUCCUCCUAAGGAGAAGAGUGCGGGUCCCAGUCCCGUACGGAACG [C29U C46G U54C G56C]: ≤ 0.5.
The same measure for GUUCCGUUGGCGUGAUGGUAACGCGUCUCCCUCCUAAGGAGCAGACUGCGGGUACGAGUCCCGUACGGAACG [A14G A42C U54A]: ≤ 0.5.
